Data taken from paper PMC4488387 (Nature methods, 2015).

Assays:
Nluc-A1 receptor [1] = molecular target: T1, Nluc-A1 receptor (Homo sapiens, UniProt P30542); test: NanoBRET saturation binding, HEK293 cells stably expressing Nluc-A1; settings: Nluc-A1, concentrations up to 500 nM, non-specific 1 μM DPCPX
T1 sequence (P30542 2-326 limits assumed): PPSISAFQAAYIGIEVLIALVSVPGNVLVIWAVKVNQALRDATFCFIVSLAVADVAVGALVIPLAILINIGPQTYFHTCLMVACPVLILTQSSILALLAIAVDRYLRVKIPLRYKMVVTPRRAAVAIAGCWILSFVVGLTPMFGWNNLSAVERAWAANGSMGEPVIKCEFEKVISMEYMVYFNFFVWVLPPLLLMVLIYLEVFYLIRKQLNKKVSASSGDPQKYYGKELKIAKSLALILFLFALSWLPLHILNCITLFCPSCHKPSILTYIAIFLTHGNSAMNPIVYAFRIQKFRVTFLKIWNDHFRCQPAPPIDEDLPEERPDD

Nluc-A1 receptor [2] = molecular target: T1, Nluc-A1 receptor; test: NanoBRET association kinetics of CA200645 binding; settings: read-out: KD from kinetics (koff/kon); Nluc-A1, room temperature, 60 min, n=3
Outline: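 Stable single-cell-cloned HEK293 Nluc-A1 cells were seeded 24 h ahead. Medium was replaced with HBSS containing 10 uM furimazine and equilibrated 15 min in the reader. The fluorescent ligand was then added at several concentrations, and each well was read once per min for 60 min.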

Row | Compound | saturable specific BRET signal (Nluc-A1 receptor [1]) | Kd (Nluc-A1 receptor [2]) [nM]
1 | COc1ccc(-n2nc3c(NC(=O)CCC(=O)NCCOCCOCCNC(=O)CCCCCNC(=O)COc4ccc(/C=C/C5=[N+]6C(=Cc7ccc(-c8cccs8)n7[B-]6(F)F)C=C5)cc4)nc4ccccc4n3c2=O)cc1 [AV039] | did not detect a saturable specific BRET signal | 
2 | CA200645 |  | 20.4 ± 6.9
